Where a name gives a salt, the structure may show the parent alone. Activity calls are given as the source filed them. The rule behind the calls is not given here.
Experiments:
Enterococcus faecalis = assay: Antibacterial activity against Enterococcus faecalis ATCC 19433 assessed as zone of inhibition at 100 ug/disk after 24 hrs; assay type: functional, organism-based
Outline: (§1)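 Bacteria grown on Mueller-Hinton agar. Paper disks (6 mm) loaded with 100 µg test compound per disk were placed on the seeded agar surface. Plates were incubated at 37 °C for 24 h, then scored for the presence of a zone of inhibition.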

Streptococcus mutans = assay: Antibacterial activity against Streptococcus mutans ATCC 25175 assessed as zone of inhibition at 100 ug/disk after 24 hrs; assay type: functional, organism-based; outline: as §1
Aspergillus fumigatus = assay: Antifungal activity against Aspergillus fumigatus ATCC 10894 assessed as zone of inhibition at 100 ug/disk after 48 hrs
Geotrichum candidum = assay: Antifungal activity against Geotrichum candidum AS2.498 assessed as zone of inhibition at 100 ug/disk after 48 hrs
Staphylococcus aureus = assay: Antibacterial activity against Staphylococcus aureus ATCC 6538 assessed as zone of inhibition at 100 ug/disk after 24 hrs; assay type: functional, organism-based; outline: as §1
Micrococcus luteus = assay: Antibacterial activity against Sarcina lutea CMCC B28001 assessed as zone of inhibition at 100 ug/disk after 24 hrs; assay type: functional, organism-based; outline: as §1
Candida albicans = assay: Antifungal activity against Candida albicans ATCC 10231 assessed as zone of inhibition at 100 ug/disk after 48 hrs
[1] = Cytotoxicity against human C8166 cells after 4 days by MTT method; assay type: cell-based
Outline: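 C8166 cells were seeded at 3 × 10⁴/well with or without a range of test-compound concentrations, in triplicate. They were incubated 4 days at 37 °C in humid 5% CO₂, and viability was read by MTT. CC₅₀ is the concentration reducing viable cells by 50%.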

[2] = Selectivity index, ratio of CC50 for human C8166 cells to EC50 for HIV1 LAI; assay type: toxicity, cell-based; settings: read-out: Ratio CC50/EC50
Outline: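 Index calculated as CC₅₀/EC₅₀. CC₅₀ came from a 4-day MTT viability assay in C8166 cells run in parallel with a 4-day HIV-1 LAI (MOI 0.058) replication assay in C8166 cells, whose EC₅₀ was read from p24 antigen capture ELISA.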

[3] = system: Human immunodeficiency virus 1; assay: Inhibition of HIV1 LAI replication in C8166 cells after 4 days by ELISA; assay type: functional, organism-based; settings: Human immunodeficiency virus 1, LAI, C8166, 96 h
Outline: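 C8166 cells were infected with HIV-1 LAI (MOI 0.058) for 1.5 h at 37 °C, PBS-washed, and seeded at 3 × 10⁴/well with or without compounds; indinavir sulfate was the positive control. After 4 days, supernatant was inactivated with 0.5% Triton X-100 and diluted threefold. p24 was measured by capture ELISA (anti-p24 mAb coat, HRP-anti-p24, OPD, A490), and EC₅₀ was derived from p24 level.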

Row | EC50 [3] [µM] | SMILES | Activity (Enterococcus faecalis) | Activity (Streptococcus mutans) | Activity (Aspergillus fumigatus) | Activity (Geotrichum candidum) | Activity (Staphylococcus aureus) | Activity (Micrococcus luteus) | Activity (Candida albicans) | CC50 at 96 h [1] [µM] | selectivity ratio [2]
1 |  | CC1(C)CC(=O)C2=C(O1)[C@H](O)[C@]1(O)C[C@H](C(C)(C)O)O[C@H]1C2 | inactive | inactive | inactive | inactive | inactive | inactive | inactive |  | 
2 |  | CC1(C)CC(=O)c2cc3c(cc2O1)C[C@H](C(C)(C)O)O3 | inactive | inactive | inactive | inactive | inactive | inactive | inactive |  | 
3 | 16.1 | CC(C)=C/C=C1/C[C@@H]2O[C@@H](C(C)(C)O)C[C@@]23O[C@H]3[C@@H]1O [PESTALOTHEOL C] | inactive | inactive | inactive | inactive | inactive | inactive | inactive | 163 | 10.1
4 | 0.00818 | CC(C)(C)NC(=O)[C@@H]1CN(Cc2cccnc2)CCN1C[C@@H](O)C[C@@H](Cc1ccccc1)C(=O)N[C@H]1c2ccccc2C[C@H]1O [INDINAVIR SULFATE] |  |  |  |  |  |  |  |  | 
5 |  | CC1(C)CC(=O)C2=C(C[C@]3(O)C[C@H](C(C)(C)O)O[C@H]3C2)O1 | inactive | inactive | inactive | inactive | inactive | inactive | inactive |  | 

— ChEMBL document CHEMBL1149851, “Pestalotheols A-D, bioactive metabolites from the plant endophytic fungus Pestalotiopsis theae” (J Nat Prod, 2008)
